Measurements reported in ChEMBL document CHEMBL1125375, “Synthesis and structure-activity relationships of acyclic omega chain conjugated diene analogues of enisoprost” (1992).
Calls of active or inactive are those of the source. The rule behind the calls is not given here.

Key:
[1] = Selectivity ratio was evaluated by the quotient of diarrheal ED50 value divided by antisecretory ED50 x 10 E-3; format: functional
Method in brief: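 Quotient of diarrheal ED50 (male rats, oral graded doses, all-or-none diarrhea over 8 h) over antisecretory ED50 (Pavlov pouch beagles, intrapouch dosing, percent reduction of food-stimulated 4-h total acid output). Antisecretory ED50 from linear regression of dose-response, 3–6 doses and 2–4 dogs per dose.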

Canis familiaris [2] = test: Gastric antisecretory activity in food stimulated pavlov dogs by intrapouch administration; format: functional; details: Canis lupus familiaris
Method in brief: (§1)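 Adult female beagles (6–11 kg) with innervated Pavlov gastric pouches, food-deprived 14 h with water. After 30 min basal collection, prostaglandin in buffer-ethanol vehicle given into pouch via Thomas cannula; 30 min later pouch emptied and secretion stimulated by feeding canned dog food. Juice collected at 30-min intervals over 4 h; total acid output = volume × acidity. Percent reduction from control over 4 h.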

Rattus norvegicus = test: Compound was evaluated for diarrheagenic side effects in adult male rats by intragastric administration; format: functional; details: po
Method in brief: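 Adult Charles River male rats, 210–230 g, individually housed, fasted 24 h with water ad libitum. Logarithmically graded prostaglandin doses given orally (N = 6–12). Diarrhea scored all-or-none for 8 h after dosing.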

Canis familiaris [3] = test: Gastric antisecretory activity in food stimulated pavlov dogs by intrapouch administration; Inactive at 3.0 ug/Kg; format: functional, organism-based; details: Canis lupus familiaris; method in brief: as §1

| Compound | Ratio [1] | ED50 (Canis familiaris [2]) [µg/kg] | ED50 (Rattus norvegicus) [µg/kg] | ED50 (Canis familiaris [3]) |
| --- | --- | --- | --- | --- |
| CCCCC(C)(O)C/C=C/[C@H]1[C@H](O)CC(=O)[C@@H]1CC/C=C\CCC(=O)OC (stereo not given in full) [ENISOPROST] | 2 | 0.023 | 49 | – |
| C=C/C=C(\C)[C@](C)(O)C/C=C/[C@H]1[C@H](O)CC(=O)[C@@H]1CC/C=C\CCC(=O)OC | – | – | > 3160 | inactive |
| C/C=C\C=C\[C@](C)(O)C/C=C/[C@H]1[C@H](O)CC(=O)[C@@H]1CC/C=C\CCC(=O)OC | 34 | 0.009 | 306 | – |
| COC(=O)CC/C=C\CC[C@H]1C(=O)C[C@@H](O)[C@@H]1/C=C/C[C@@](C)(O)/C=C/C=C(C)C | > 53 | 0.06 | > 3160 | – |
| COC(=O)CC/C=C\CC[C@H]1C(=O)C[C@@H](O)[C@@H]1/C=C/C[C@@](C)(O)/C=C/C(C)=C(C)C | > 53 | 0.06 | > 3160 | – |
| C=C/C=C/[C@](C)(O)C/C=C/[C@H]1[C@H](O)CC(=O)[C@@H]1CC/C=C\CCC(=O)OC | 35 | 0.007 | 243 | – |
| C=C(C)/C=C/[C@](C)(O)C/C=C/[C@H]1[C@H](O)CC(=O)[C@@H]1CC/C=C\CCC(=O)OC | 210 | 0.002 | 420 | – |
| C/C=C(C)/C=C/[C@](C)(O)C/C=C/[C@H]1[C@H](O)CC(=O)[C@@H]1CC/C=C\CCC(=O)OC | 62 | 0.003 | 185 | – |
| C=C/C(C)=C/[C@](C)(O)C/C=C/[C@H]1[C@H](O)CC(=O)[C@@H]1CC/C=C\CCC(=O)OC | 1.4 | 0.71 | 1030 | – |
| C/C=C/C=C/[C@](C)(O)C/C=C/[C@H]1[C@H](O)CC(=O)[C@@H]1CC/C=C\CCC(=O)OC | 8 | 0.03 | 250 | – |
| COC(=O)CC/C=C\CC[C@H]1C(=O)C[C@@H](O)[C@@H]1/C=C/C[C@@](C)(O)/C=C/C1=CCCC1 | > 158 | 0.02 | > 3160 | – |
| C/C=C(C)\C=C\[C@](C)(O)C/C=C/[C@H]1[C@H](O)CC(=O)[C@@H]1CC/C=C\CCC(=O)OC | 76 | 0.016 | 1230 | – |
